According to PubChem BioAssay:
Active and inactive are the calls of the source.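 How the source made its calls, unless noted: active means Her2 level under about 52% in both replicate screens, with viability over 70% of control (limit read from the data); inconclusive means Her2 under the limit in one screen only, or viability under 70%; inactive means Her2 level above the set limit.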

What was measured:
[1] = Her2 expression decrease, cell viability multiplex – SKBR3 breast tumor cells, AlphaScreen, ATP viability, primary screen (AID 461); settings: SKBR3 Her2 protein level, 18-24 h, measured here: SKBR3 viability, ATP luminescence, at 10 µM;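 on Her2 level: lower value means less Her2 protein in the cells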;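 on viability: percent of carrier control wells set as 100% viability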
[2] = molecular target: Receptor tyrosine-protein kinase erbB-2 (Homo sapiens) (UniProt P04626); assay: as above; settings: 18-24 h, at 10 µM, stronger effect = lower value
Receptor tyrosine-protein kinase erbB-2 (Homo sapiens), sequence (P04626 whole entry, looked up): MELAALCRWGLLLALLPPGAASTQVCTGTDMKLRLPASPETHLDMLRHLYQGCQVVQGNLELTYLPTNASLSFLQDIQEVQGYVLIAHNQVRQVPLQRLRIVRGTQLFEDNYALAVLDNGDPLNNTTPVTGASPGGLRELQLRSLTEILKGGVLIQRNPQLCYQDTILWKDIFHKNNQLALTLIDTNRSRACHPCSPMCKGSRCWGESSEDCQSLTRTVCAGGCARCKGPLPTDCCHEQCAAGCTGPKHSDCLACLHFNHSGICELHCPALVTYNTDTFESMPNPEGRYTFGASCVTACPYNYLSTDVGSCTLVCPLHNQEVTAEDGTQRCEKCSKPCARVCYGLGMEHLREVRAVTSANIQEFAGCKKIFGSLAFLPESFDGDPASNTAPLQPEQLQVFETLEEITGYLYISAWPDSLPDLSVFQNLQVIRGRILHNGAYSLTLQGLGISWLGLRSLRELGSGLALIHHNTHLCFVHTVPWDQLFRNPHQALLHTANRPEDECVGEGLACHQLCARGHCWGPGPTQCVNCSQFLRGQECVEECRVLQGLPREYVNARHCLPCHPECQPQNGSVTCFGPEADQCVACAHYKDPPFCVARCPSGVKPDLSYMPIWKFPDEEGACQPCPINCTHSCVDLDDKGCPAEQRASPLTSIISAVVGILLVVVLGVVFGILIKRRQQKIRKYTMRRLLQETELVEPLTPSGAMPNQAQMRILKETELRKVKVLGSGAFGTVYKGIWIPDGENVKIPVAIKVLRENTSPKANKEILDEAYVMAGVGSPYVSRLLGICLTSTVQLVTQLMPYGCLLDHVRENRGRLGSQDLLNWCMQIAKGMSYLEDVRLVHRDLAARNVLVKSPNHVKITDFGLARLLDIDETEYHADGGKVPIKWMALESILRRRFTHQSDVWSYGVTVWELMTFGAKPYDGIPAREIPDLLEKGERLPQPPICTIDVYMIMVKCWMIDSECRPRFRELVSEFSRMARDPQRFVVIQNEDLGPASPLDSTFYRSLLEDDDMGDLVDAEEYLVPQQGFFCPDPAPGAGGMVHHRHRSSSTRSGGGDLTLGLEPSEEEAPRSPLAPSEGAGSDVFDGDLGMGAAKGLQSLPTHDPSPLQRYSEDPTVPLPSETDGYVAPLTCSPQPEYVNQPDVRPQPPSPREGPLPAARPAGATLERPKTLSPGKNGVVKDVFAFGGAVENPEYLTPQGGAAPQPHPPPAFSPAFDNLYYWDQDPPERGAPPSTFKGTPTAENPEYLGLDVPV

[3] = reduced viability of SK-BR-3 breast cancer cells – cell-based, 24 h, human, pilot screen (AID 572;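 active means viability at or below 10% of carrier control in both of two separate runs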;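 further: compound exposure lasted between 18 and 24 h rather than exactly 24 h; 100% = carrier-treated control wells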); settings: SK-BR-3 viability, CellTiter-Glo luminescence, at 10 µM, stronger effect = lower value
[4] = HUVEC growth inhibition – cell-based, human, primary screen (AID 575;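 active means viability at or below 30% in both replicate assays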;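 further: 100% = median of untreated cell wells with 0.1% DMSO on each plate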); settings: HUVEC proliferation, CellTiter-Glo luminescence, 72 h; at 10 µM; stronger effect = lower value
How it was run: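 Timing: 72 h treatment at 37 °C; material: HUVEC primary cells; technique: CellTiter-Glo luminescence measuring cellular ATP; controls: vehicle and MePR control wells; measure: percent of median DMSO-control luminescence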

[5] = H69AR cell proliferation blockers – human, duplicate replicates, primary screen (AID 580;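 active means viability at or under a set limit in both replicates, limit being median viability minus 3 SD, cut at about 48% in these data, passing the limit was not always enough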;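 further: 100% = mean luminescence of untreated wells and 0% = no signal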); settings: H69AR lung tumor cells viability, ATP luminescence, 72 h; at 10 µM; stronger effect = lower value
[6] = MRP1 drug-resistance reversers in H69AR cells – cell-based, doxorubicin co-treatment, pilot screen (AID 601;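 active means viability loss from added drug above about 55%, and viability with drug at most 40%, in both replicates, limit read from the data, passing the limit was not always enough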); settings: CellTiter-Glo, 72 h, at 10 µM; for differential viability (reversal): stronger effect = higher value
[7] = yeast transport mutant growth inhibition pilot in 384-well plates, post-Golgi transport modulator project (AID 636; in the data active means inhibition above about 31%); settings: absorbance 615 nm, about 18 h, stronger effect = higher value
[8] = growth suppression of yeast trafficking mutant, preliminary HTS, modulators of trafficking downstream of Golgi apparatus project, 1536-format plate, OD 615 nm (AID 637; in the data active means inhibition above about 30%); settings: yeast transport mutant growth, absorbance 615 nm, 18 h; stronger effect = higher value
[9] = H69AR cells + 2 uM doxorubicin, measured here: viability with 2 uM doxorubicin, stronger effect = lower value
[10] = H69AR cells, compound alone cytotoxicity

SMILES	viability [1] [%]	Her2 level [2]	viability [3]	viability [4]	viability [5]	differential viability (reversal) ([6]; H69AR cells + 2 uM doxorubicin)	viability [6, 9] [%]	viability [6, 10] [%]	inhibition [7]	inhibition [8]
COc1ccc(-c2nc(C#N)c(NCCCN(C)C)o2)cc1OC	95	111% (inactive)	95% (inactive)	102% (inactive)	96.2% (inactive)	3.08% (inactive)	93.1	96.2	-0.26% (inactive)	-5% (inactive)
Cc1c[nH]c2cccc(OCC(O)CNC(C)(C)C)c12 (stereo not given)	91.5	96% (inactive)	91.5% (inactive)	100% (inactive)	88.3% (inactive)	0.28% (inactive)	88	88.3	-3.6% (inactive)	17.8% (inactive)
CC(=O)N1CCC(N(C(=O)Nc2ccc(C)c(C)c2)C2CCCC2)CC1	92	102% (inactive)	92% (inactive)	90.4% (inactive)	85.6% (inactive)	-3.42% (inactive)	89.1	85.6	-1.54% (inactive)	-5.33% (inactive)
Cc1nnc(NCCc2ccccc2)n(N)c1=O	107	104% (inactive)	107% (inactive)	120% (inactive)	94.1% (inactive)	-3.7% (inactive)	97.8	94.1	-0.4% (inactive)	-9.03% (inactive)
N#CCSc1nc(-c2ccccc2)cs1	86.5	98.5% (inactive)	86.5% (inactive)	109% (inactive)	98% (inactive)	-0.97% (inactive)	98.9	98	-1.71% (inactive)	2.58% (inactive)
CN(C)S(=O)(=O)c1ccc(S(=O)(=O)Nc2ccc3c(c2)oc2ccccc23)cc1	79.5	97% (inactive)	79.5% (inactive)	59.2% (inactive)	73.2% (inactive)	-2.9% (inactive)	76.1	73.2	2.11% (inactive)	-3.64% (inactive)
O=C(NCC1COCCO1)C1CCN(S(=O)(=O)c2ccccc2)CC1 (stereo not given)	90	119% (inactive)	90% (inactive)	106% (inactive)	109% (inactive)	10.3% (inactive)	99.2	109	1.2% (inactive)	-7.26% (inactive)
CCOC(=O)C1CCN(Cc2c(O)ccc3ccccc23)CC1	126	115% (inactive)	126% (inactive)	83.6% (inactive)	98.2% (inactive)	5.58% (inactive)	92.6	98.2	-7.67% (inactive)	5.4% (inactive)
CC(=O)Nc1ccc(OCC(O)Cn2nc(C)nc2C)cc1 (stereo not given)	93	86.5% (inactive)	93% (inactive)	81.3% (inactive)	91% (inactive)	-5.46% (inactive)	96.5	91	-1.67% (inactive)	-4.83% (inactive)
COc1ccc(Cl)cc1Nc1nc(C)cc(=O)[nH]1	95	86% (inactive)	95% (inactive)	80.6% (inactive)	95.8% (inactive)	2.12% (inactive)	93.7	95.8	-3.68% (inactive)	-0.97% (inactive)
COC(=O)C1=C(N)Oc2cc(C)[nH]c(=O)c2C1c1ccncc1 (stereo not given)	132	106% (inactive)	132% (inactive)	94.4% (inactive)	94.7% (inactive)	7.35% (inactive)	87.3	94.7	-0.79% (inactive)	5% (inactive)
C(=N\n1cnnc1)/c1cccnc1	87.5	107% (inactive)	87.5% (inactive)	105% (inactive)	98.6% (inactive)	9.86% (inactive)	88.8	98.6	4.34% (inactive)	0.36% (inactive)
Cc1cccc(Cc2nnc(NC(=O)c3cccc(S(=O)(=O)N4CCOCC4)c3)s2)c1	107	100% (inactive)	107% (inactive)	87.1% (inactive)	79.2% (inactive)	-2.97% (inactive)	82.2	79.2	-1.82% (inactive)	-5.33% (inactive)
CCc1ccc(N2CC(C(=O)OCC(=O)Nc3cc(C)on3)CC2=O)cc1 (stereo not given)	94	92% (inactive)	94% (inactive)	107% (inactive)	110% (inactive)	11.1% (inactive)	99.2	110	0.9% (inactive)	-3.83% (inactive)
COc1ccccc1C(=O)n1nc(-c2ccc(Cl)cc2)nc1N	90	74.5% (inactive)	90% (inactive)	78.7% (inactive)	71.2% (inactive)	-13.7% (inactive)	84.9	71.2	-5.06% (inactive)	-8.5% (inactive)
CN1C(=O)CCC1(O)c1ccccc1 (stereo not given)	89	98% (inactive)	89% (inactive)	116% (inactive)	92.3% (inactive)	0.975% (inactive)	91.3	92.3	0.91% (inactive)	-8.17% (inactive)

SMILES	viability [1] [%]	Her2 level [2]	viability [3]	viability [4]	viability [5]	differential viability (reversal) ([6]; H69AR cells + 2 uM doxorubicin)	viability [6, 9] [%]	viability [6, 10] [%]	inhibition [7]	inhibition [8]
CC(C)Cn1c(CN(Cc2ccccc2)Cc2ccccc2)nc2c1c(=O)n(C)c(=O)n2C	85.5	86.5% (inactive)	85.5% (inactive)	54.8% (inactive)	90.1% (inactive)	1.2% (inactive)	88.9	90.1	-1.47% (inactive)	3.93% (inactive)
CC(C)Oc1ccc(N2CC(C(=O)Nc3ccccc3F)CC2=O)cc1 (stereo not given)	101	122% (inactive)	101% (inactive)	92.6% (inactive)	97.6% (inactive)	8.51% (inactive)	89.1	97.6	-1.17% (inactive)	-10.3% (inactive)
Cc1cc2ncn(C(=O)c3c(-c4ccccc4)noc3C)c2cc1C	102	110% (inactive)	102% (inactive)	76.8% (inactive)	81.8% (inactive)	4.1% (inactive)	77.7	81.8	0.13% (inactive)	-6.23% (inactive)
O=S(c1ccsc1)c1ccsc1	116	87% (inactive)	116% (inactive)	104% (inactive)	88.7% (inactive)	-4.55% (inactive)	93.2	88.7	1.6% (inactive)	1.29% (inactive)
CCOC(=O)N1CCC(NC(=O)c2ccc3c(c2)N(C)CCS3)CC1	87	92.5% (inactive)	87% (inactive)	109% (inactive)	92.2% (inactive)	8.3% (inactive)	83.9	92.2	-4.21% (inactive)	4.92% (inactive)
CCN1CCN(c2ncnc3c2oc2nc(C)c4c(c23)CC(C)(C)OC4)CC1	91.5	122% (inactive)	91.5% (inactive)	98.3% (inactive)	97% (inactive)	-1.16% (inactive)	98.1	97	-0.78% (inactive)	-3.17% (inactive)
COc1cccc(Nc2cc(C)nc3ccccc23)c1	77	83% (inactive)	77% (inactive)	85.4% (inactive)	74.4% (inactive)	-1.05% (inactive)	75.4	74.4	-4.4% (inactive)	1.11% (inactive)
CCCC(=O)Nc1cccc(NC(=O)CN2CCN(c3ccccc3OC)CC2)c1	98.5	83% (inactive)	98.5% (inactive)	96.6% (inactive)	82.9% (inactive)	-3.71% (inactive)	86.6	82.9	-5.81% (inactive)	-4.92% (inactive)
COc1cccc(C2=Nn3c(nnc3-c3ccccc3O)SC2)c1	100	61% (inactive)	100% (inactive)	89.4% (inactive)	67.2% (inactive)	-18.5% (inactive)	85.7	67.2	-3.16% (inactive)	-2.83% (inactive)
O=C(OCC#CCSc1nnc(-c2ccncc2)o1)c1cccs1	118	102% (inactive)	118% (inactive)	88.2% (inactive)	82% (inactive)	-1.25% (inactive)	83.3	82	-4.67% (inactive)	1.43% (inactive)
CCn1nnc(NC(=O)c2ccc(-c3ccc(Cl)cc3)o2)n1	87.5	122% (inactive)	87.5% (inactive)	90% (inactive)	91.2% (inactive)	3.21% (inactive)	88	91.2	-6.62% (inactive)	-0.66% (inactive)
Cc1nc(SCC#N)c2c(C)c(C)sc2n1	128	107% (inactive)	128% (inactive)	98.6% (inactive)	98.4% (inactive)	9.83% (inactive)	88.6	98.4	-5.33% (inactive)	-0.65% (inactive)
CC(=O)C1=C(O)C(=O)N(Cc2ccco2)C1c1ccc2c(c1)OCO2 (stereo not given)	108	84.5% (inactive)	108% (inactive)	119% (inactive)	112% (inactive)	7.12% (inactive)	105	112	-5.07% (inactive)	0.48% (inactive)
CCOC(=O)CC(=O)Nc1c(C)cc(C)cc1C	94.5	90.5% (inactive)	94.5% (inactive)	85% (inactive)	102% (inactive)	10.3% (inactive)	91.8	102	2.57% (inactive)	-2.95% (inactive)
CCCCCc1c(C)nc(Nc2nc(C)c3cc(OC)ccc3n2)[nH]c1=O	92.5	85.5% (inactive)	92.5% (inactive)	55.2% (inactive)	78% (inactive)	22.3% (inactive)	55.7	78	-7.7% (inactive)	11.1% (inactive)
